Reference: ChEMBL document CHEMBL3853295, “Design and synthesis of novel pyrazolo[1,5-a]pyrimidine derivatives bearing nitrogen mustard moiety and evaluation of their antitumor activity in vitro and in vivo” (Eur J Med Chem, 2016)
Calls of active or inactive are those of the source. No cut-off for these calls is given here.

Experiments:
[1] = Antitumor activity against human HepG2 cells xenografted in nude mouse assessed as tumor growth inhibition at 10 mg/kg, ip administered every day for 15 times measured from day 12 to 26; format: functional; design: scale not given: the % may be the effect or the level left
Method in brief: (§1)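 Female nude mice given 5 × 10^6 HepG-2 cells subcutaneously in the left flank. Randomized, n = 5 per group. Daily i.p. injection for 15 times, with saline as vehicle control. Tumor length and width recorded every other day; volume taken as 1/2·length·width² once tumors reached 130–160 mm3. Result is tumor growth inhibition versus the saline group.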

[2] = system: Mus musculus; assay: Toxicity in nude mouse xenografted with human HepG2 cells assessed as body weight change at 10 mg/kg, ip administered every day for 15 times measured from day 12 to 26; format: organism-based; details: in vivo
Method in brief: (§2)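 Same subcutaneous HepG-2 xenograft in female nude mice (5 × 10^6 cells, left flank). n = 5 per group, daily i.p. dosing for 15 times, saline control. Body weight of each mouse recorded every other day during therapy and followed after treatment stopped. Treated versus untreated compared by p value over days 12–26.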

[3] = system: Mus musculus; assay: Toxicity in nude mouse xenografted with human HepG2 cells assessed as body weight change at 20 mg/kg, ip administered every day for 15 times measured from day 12 to 26; format: organism-based; details: in vivo; method in brief: as §2
[4] = Antitumor activity against human HepG2 cells xenografted in nude mouse assessed as tumor growth inhibition at 20 mg/kg, ip administered every day for 15 times measured from day 12 to 26; format: functional; design: scale not given: the % may be the effect or the level left; method in brief: as §1
[5] = system: HepG2; assay: Induction of apoptosis in human HepG2 cells assessed as early apoptotic cells at 2 uM after 24 hrs by Annexin V-FITC/propidium iodide staining based flow cytometric analysis analysis (reference value: 1.60 %); format: functional
[6] = Cell cycle arrest in human HepG2 cells assessed as accumulation at G1 phase at 1 to 3 uM after 24 hrs by propidium iodide staining-based flow cytometric analysis; format: functional
Method in brief: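 HepG2 cells exposed 24 h, then trypsinized, washed in ice-cold PBS and fixed in ice-cold 70% ethanol for at least 24 h. Resuspended in 0.4 mL PBS with RNase A (1 mg/ml stock) and PI (500 ug/ml stock) for 30 min at 4 °C in the dark. Cycle distribution (G1, S, G2/M percentages) read by flow cytometry.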

[7] = Cytotoxicity against human A549 cells after 72 hrs by MTT assay; format: functional, cell-based; details: A549, 72 h
Method in brief: (§3)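 Cells cultured in DMEM or RPMI 1640 with 10% FBS. Seeded at about 2 × 10^3 per well and grown 24 h at 37 °C, 5% CO2. Compounds added at final 0.1–1000 uM for 72 h, 5 wells per concentration. MTT added for 4 h at 37 °C, then lysis overnight. Absorbance read at 570 nm against a 650 nm reference; IC50 calculated.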

[8] = system: HepG2; assay: Induction of apoptosis in human HepG2 cells assessed as late apoptotic cells at 2 uM after 24 hrs by Annexin V-FITC/propidium iodide staining based flow cytometric analysis analysis (reference value: 5.93 %); format: functional
[9] = system: HepG2; assay: Induction of apoptosis in human HepG2 cells assessed as necrotic cells at 2 uM after 24 hrs by Annexin V-FITC/propidium iodide staining based flow cytometric analysis analysis (reference value: 1.74 %); format: functional
[10] = system: HepG2; assay: Induction of apoptosis in human HepG2 cells assessed as late apoptotic cells at 4 uM after 24 hrs by Annexin V-FITC/propidium iodide staining based flow cytometric analysis analysis (reference value: 5.93 %); format: functional
[11] = system: HepG2; assay: Induction of apoptosis in human HepG2 cells assessed as viable cells at 4 uM after 24 hrs by Annexin V-FITC/propidium iodide staining based flow cytometric analysis analysis (reference value: 90.7 %); format: functional; details: HepG2, 24 h, read-out: Activity
[12] = Cytotoxicity against human HepG2 cells after 72 hrs by MTT assay; format: functional, cell-based; details: HepG2, 72 h; method in brief: as §3
[13] = system: HepG2; assay: Induction of apoptosis in human HepG2 cells assessed as early apoptotic cells at 6 uM after 24 hrs by Annexin V-FITC/propidium iodide staining based flow cytometric analysis analysis (reference value: 1.60 %); format: functional
[14] = system: HepG2; assay: Induction of apoptosis in human HepG2 cells assessed as necrotic cells at 6 uM after 24 hrs by Annexin V-FITC/propidium iodide staining based flow cytometric analysis analysis (reference value: 1.74 %); format: functional
[15] = system: HepG2; assay: Induction of apoptosis in human HepG2 cells assessed as late apoptotic cells at 6 uM after 24 hrs by Annexin V-FITC/propidium iodide staining based flow cytometric analysis analysis (reference value: 5.93 %); format: functional
[16] = Cytotoxicity against human GES-1 cells assessed as reduction in cell viability after 72 hrs by MTT assay; format: toxicity, cell-based, GES1; method in brief: as §3
[17] = system: HepG2; assay: Induction of apoptosis in human HepG2 cells assessed as viable cells at 6 uM after 24 hrs by Annexin V-FITC/propidium iodide staining based flow cytometric analysis analysis (reference value: 90.7 %); format: functional; details: HepG2, 24 h, read-out: Activity
[18] = system: HepG2; assay: Induction of apoptosis in human HepG2 cells assessed as viable cells at 2 uM after 24 hrs by Annexin V-FITC/propidium iodide staining based flow cytometric analysis analysis (reference value: 90.7 %); format: functional; details: HepG2, 24 h, read-out: Activity
[19] = system: HepG2; assay: Induction of apoptosis in human HepG2 cells assessed as necrotic cells at 4 uM after 24 hrs by Annexin V-FITC/propidium iodide staining based flow cytometric analysis analysis (reference value: 1.74 %); format: functional
[20] = system: Mus musculus; assay: Toxicity in nude mouse xenografted with human HepG2 cells assessed as body weight change at 10 and 20 mg/kg, ip administered every day for 15 days and measured treatment cessation; format: organism-based; details: in vivo, 360 h; method in brief: as §2
[21] = Cytotoxicity against human SH-SY5Y cells after 72 hrs by MTT assay; format: functional, cell-based; method in brief: as §3
[22] = Cytotoxicity against human MCF7 cells after 72 hrs by MTT assay; format: functional, cell-based; details: MCF7, 72 h; method in brief: as §3
[23] = system: HepG2; assay: Induction of apoptosis in human HepG2 cells assessed as early apoptotic cells at 4 uM after 24 hrs by Annexin V-FITC/propidium iodide staining based flow cytometric analysis analysis (reference value: 1.60 %); format: functional
[24] = Cytotoxicity against human DU145 cells after 72 hrs by MTT assay; format: functional, cell-based; details: DU-145, 72 h; method in brief: as §3

## O=P1(N(CCCl)CCCl)NCCCO1 (stereo not drawn) [CYCLOPHOSPHAMIDE ANHYDROUS]
[1]
  Activity: 42.11%
[2]
  Activity: 7.04%
[3]
  Activity: 10.63%
[4]
  Activity: 51.48%

## N#Cc1cnn2c(Nc3ccc(N(CCCl)CCCl)cc3)cc(CN3CCC(N4CCCCC4)CC3)nc12
[5]
  Activity: 2.87%
[6]
  Activity: Active
[7]
  IC50: 6.13 µM
[8]
  Activity: 11.9%
[9]
  Activity: 3.39%
[10]
  Activity: 18%
[1]
  Activity: 43.88%
[11]
  viability at 4 µM: 73.2%
[12]
  IC50: 0.21 µM
[13]
  Activity: 5.56%
[14]
  Activity: 7.69%
[15]
  Activity: 29.5%
[16]
  IC50 at 72 h: 9.54 µM
[17]
  viability at 6 µM: 57.3%
[2]
  Activity: 7.15%
[18]
  viability at 2 µM: 81.8%
[19]
  Activity: 5.08%
[20]
  Activity: Non-Toxic
[21]
  IC50: 6.02 µM
[3]
  Activity: 9.21%
[22]
  IC50: 8.31 µM
[4]
  Activity: 58.26%
[23]
  Activity: 3.78%
[24]
  IC50: 6.82 µM
